Bioassay records from PubChem.
Scp-1 inhibitor – Scp-1 (human) phosphatase inhibition | inhibition, % at 20 µM | actives 0.88% (n = 340,000) | Recombinant Scp1, phosphopeptide, malachite green phosphate absorbance | Q9GZU7 | AID 493091;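 active = inhibition above about 50% at 20 µM, limit read from the data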;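 also: plate controls were DMSO wells with enzyme for no effect and wells lacking enzyme for full effect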
Target sequence (Q9GZU7 76-261 limits assumed): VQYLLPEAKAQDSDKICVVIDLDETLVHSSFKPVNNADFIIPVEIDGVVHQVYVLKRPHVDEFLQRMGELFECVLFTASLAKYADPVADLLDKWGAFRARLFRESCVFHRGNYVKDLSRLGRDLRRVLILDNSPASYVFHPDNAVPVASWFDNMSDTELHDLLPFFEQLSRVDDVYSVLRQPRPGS
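System: SCP-1 catalytic domain; Reagent: Phospho 17-mer peptide substrate; Doses: one concentration, 20 µM, with 1.0% DMSO; Incubation: 45 min room-temperature reaction, 5 min colour, 30 min stabiliser; Signal: Phosphate-binding colour reagent, absorbance read at 630 nm.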
SUMO1 PPI mod – modulators of human SUMO1-mediated protein-protein interactions | P63165 | SUMO1 binding to a labelled peptide, TR-FRET, 1 h | inhibition, % at 20 µM | actives 0.33% (n = 360,000) | AID 602429; in the data active = inhibition above about 37%
Target sequence (P63165 whole entry, looked up): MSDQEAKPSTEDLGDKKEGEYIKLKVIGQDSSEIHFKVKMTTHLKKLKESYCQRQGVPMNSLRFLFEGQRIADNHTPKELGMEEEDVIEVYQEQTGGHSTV
LMPTP block – LMPTP (human) inhibition. P24666. recombinant LMPTP-A, OMFP fluorogenic substrate, fluorescence intensity. inhibition, % at 20 µM. actives 0.22% (n = 360,000). AID 651560;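 active = compounds that cut the enzyme signal by at least half of the control window in the single-dose screen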;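 also: plate controls were DMSO wells with enzyme plus substrate for no effect and substrate without enzyme for full effect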
Target sequence (P24666 whole entry, looked up): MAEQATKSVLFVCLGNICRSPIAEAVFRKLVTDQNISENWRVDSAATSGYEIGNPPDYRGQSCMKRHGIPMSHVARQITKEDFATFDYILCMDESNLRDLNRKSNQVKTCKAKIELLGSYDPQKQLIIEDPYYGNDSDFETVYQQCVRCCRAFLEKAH
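Assay system: LMPTP-A phosphatase enzyme | Input: 0.625 nM enzyme | Also added: Fluorogenic phosphatase substrate OMFP at 400 µM final | Compound dosing: One test concentration per compound, 20 µM, with 3% DMSO overall | Schedule: 50 min enzyme reaction at room temperature, protected from light | Signal: Fluorescence intensity | Benchmarks: no-enzyme and uninhibited controls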
DNMT1 inh – blocks human DNA methyltransferase DNMT1; P26358; DNMT1 molecular beacon, Hinp1I cleavage, fluorescence; inhibition (reported as % activation of signal), % at 10 µM; actives 0.83% (n = 360,000); in the data active = inhibition above about 50%
NadD inh – NadD (S. aureus) enzyme inhibition; purified NadD enzyme, colorimetric absorbance read-out; inhibition, % at 20 µM; actives 0.78% (n = 360,000); AID 602399; in the data active = inhibition above about 26%
STEP block – blocks human striatal-enriched tyrosine phosphatase; AID 588621; actives 0.25% (n = 360,000); recombinant STEP, OMFP fluorogenic substrate, fluorescence; inhibition, % at 20 µM;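 active = inhibition at 20 µM, scaled per plate between control wells, above about 37%, limit read from the data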;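 also: 0% = DMSO with enzyme and substrate and 100% = substrate only without enzyme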
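System: STEP (striatal-enriched tyrosine phosphatase) enzyme, cell-free; medium: Bis-Tris pH 6.0 buffer with DTT, detergent; dosing: 20 µM, 1% DMSO; times: reaction 20 min, ambient temperature; detection: fluorescence, 480/540 nm; read-out basis: normalized % inhibition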
* hit, by the source's call; · = not tested or not shown; ! = not confirmed by another sample. The list is not random: actives were taken first. Their share in the collection is about 2.4%.

SMILES	Scp-1 inhibitor	SUMO1 PPI mod	LMPTP block	DNMT1 inh	NadD inh	STEP block
O=S(=O)(c1ccc(Cl)cc1)N1CCN(CCc2ccncc2)CC1	-8	-2	-2	-3	1	0
O=S(=O)(/C=C/C=C/S(=O)(=O)c1ccccc1)c1ccccc1	0	41*	0	14	3	1
CC1(C(=O)Nc2ccc3c(c2)OCCO3)CCN1C(=O)c1ccco1 (stereo not given)	·	-4	0	7	4	-3
O=C1C=CC(=O)c2c(O)c(N3CCN(CCO)CC3)c(Cl)c(O)c21	73*	91*	76*	103*	50*	27
COc1ccc(CCC(=O)Nc2c(-c3ccc(N(C)C)cc3)[nH][nH]c2=O)cc1	·	47*	13	58*	7	8
Cc1sc(-c2ccncc2)nc1OC(=O)c1ccccc1	1	-13	0	6	-3	-3
N[C@@H](Cc1cc(I)c(Oc2ccc(O)c(I)c2)c(I)c1)C(=O)O	27	40*!	32	77*!	58*!	-3
COC(=O)C1=C(O)/C(=C\c2ccc(CNS(=O)(=O)c3ccccc3)o2)N=C1C	3	13	0	29	5	0
COC(=O)[C@@]1(C(C)C)N=C(c2cc(OC)c(OC)c(OC)c2)[C@]2(O1)C(=O)N(Cc1ccc(OC)cc1)c1ccc(Br)cc12	·	-3	5	·	2	·
O=C(OCC(=O)N1CCOCC1)c1cc(F)c(F)cc1Cl	-7	2	-1	2	-7	1
CN(C)C1(CNC(=O)C2CCN(S(=O)(=O)c3cccc(C(F)(F)F)c3)CC2)CCCCC1	-5	2	-1	2	-5	-2
c1coc(-c2nc(-c3ccco3)c(-c3ccco3)nc2-c2ccco2)c1	93*	83*	82*	117*	46*	94*
O=S(=O)(NCc1cn2ccccc2n1)c1ccccc1F	-3	-2	1	-2	4	-1
O=[N+]([O-])c1cccc(/C=N/NC2CCS(=O)(=O)C2)c1 (stereo not given)	2	-10	0	-3	-1	0
CN(C)c1ccc(-c2csc(C(O)c3cccc(Cl)c3)n2)cc1 (stereo not given)	·	-3	0	-14	0	-2
CC(C)Oc1ccc(-c2nc(NCC3CCCO3)c3ccccc3n2)cc1 (stereo not given)	-4	4	51*	7	-11	0
CCS(=O)(=O)N1CCC(C(=O)Oc2ccc(C)c(C)c2)CC1	-6	-1	-1	-1	7	-1
Cc1cccc2nc(-c3ccccc3)nc(N[C@@H](CO)c3ccccc3)c12	-11	-3	54*	-13	2	2
CCc1nnc(NC(=O)CSc2nc3[nH]c(=O)cc(O)c3s2)s1	0	13	1	3	5	1
N#Cc1c(-c2ccccc2)nc(SCC(=O)N2c3ccccc3Sc3ccccc32)[nH]c1=O	-2	47*	4	5	22	-4
O=C(CSc1nc2ccccc2n1CCc1ccccc1)c1ccc(O)c(O)c1	69*	73*	79*	97*	36*	83*
O=C(N/N=C/c1cc([N+](=O)[O-])ccc1O)c1cc(-c2ccccc2)nc2ccccc12	-5	9	2	-18	31*	-1
O=C(CC1OC(=O)c2ccccc21)Nc1ccccc1N1CCOCC1 (stereo not given)	-3	-2	-3	-3	4	0
CN(C)c1ccc(/C=C(\C#N)C(=O)Nc2nc3c(s2)CCN(Cc2ccccc2)C3)cc1	-2	-55	12	2	33*	-34
O=C(COC(=O)c1ccc[n+]([O-])c1)Nc1ccccc1OC(F)F	-5	-2	-1	2	-5	-2
SMILES	Scp-1 inhibitor	SUMO1 PPI mod	LMPTP block	DNMT1 inh	NadD inh	STEP block
CCn1cc(C(=O)O)c(=O)c2cc(F)c(N3CCN(C(=S)NC(=O)c4ccccc4Br)CC3)cc21	-10	36	68*	0	5	0
Cc1ccc(NS(=O)(=O)c2ccc3c(c2)NC(=O)C(C)C(=O)N3)c(Cl)c1 (stereo not given)	-9	-1	-2	4	0	1
O=C(/C=C/c1ccc(-c2ccccc2[N+](=O)[O-])o1)c1ccc(Br)cc1	43	-12	4	-6	-7	-1
Cc1nnc(SCC(=O)NCc2ccco2)[nH]c1=O	18	9	-1	20	-5	2
O=C1/C(=C/c2ccc(N3CCOCC3)o2)SC(=Nc2ccccc2)N1CCc1c[nH]c2ccccc12	-1	-28	7	-13	40*	-77
CCCCOc1ccc(C2C(C(=O)c3ccc(C)o3)=C(O)C(=O)N2Cc2ccco2)cc1 (stereo not given)	·	-2	51*	7	22	4
COc1cc(NC(=O)c2ccc(-c3ccc(F)c(F)c3)c3ccoc23)cc(OC)c1OC	·	-8	2	-2	-7	2
COc1cc(NC(=S)NCCCN2CCOCC2)c(OC)cc1NC(=O)c1ccco1	-6	9	-3	0	1	0
Cc1ccc(C(=O)NN2C(=O)C3C(C2=O)C2C=CC3C23CC3)cc1 (stereo not given)	1	60*	-1	0	-4	0
COc1cccc(CNc2ccc(S(=O)(=O)Nc3nccs3)cc2)c1O	-5	38*	0	-1	9	2
COc1ccc(N2CCN(C(=O)c3ccc4c(c3)NC(=O)C(CSCc3ccccc3F)N4)CC2)cc1 (stereo not given)	·	8	14	-9	56*	5
CCCCn1c(N)c(N(CCC(C)C)C(=O)COC(=O)Cc2ccc(Cl)cc2)c(=O)[nH]c1=O	-7	2	-29	6	5	-9
CCOc1ccc(CCNC(=O)c2cccc(C#N)c2)cc1OCC	-11	-5	-2	1	-5	0
CC(=O)N1CCN(C2c3cccc4cccc(c34)C2NS(=O)(=O)c2ccccc2)CC1 (stereo not given)	0	-7	0	-1	-1	1
Cc1ccc(C(=O)OCC(=O)Nc2nc(-c3ccccc3)cs2)cc1NC(=O)c1ccco1	5	2	3	-17	20	-2
CC(C)C(=O)NNS(=O)(=O)c1ccccc1	4	44*	-1	3	3	2
CC(=O)c1ccc(NC(=O)CN2C(=O)/C(=C/C(C)=C/c3ccccc3)SC2=S)cc1	-11	-2	1	-15	31*	0
NS(=O)(=O)c1ccc(N/N=C/c2ccccc2Br)cc1	-2	60*	4	-3	-7	-3
CC1=C(C(=O)Nc2ccc(CC(=O)NCc3ccccc3C)cc2)SCCO1	-6	4	0	-1	1	2
CCOc1ccc2nc3cc(N=Nc4ccc(N)nc4N)ccc3c(N)c2c1	0	116*	72*	-135	32*	66*
